ChEMBL document CHEMBL1124655, “Substituted 5-amino-4,5,6,7-tetrahydroindazoles as partial ergoline structures with dopaminergic activity” (J Med Chem, 1989)
Calls of active or inactive are those of the source. The calls are words filed in the database; no cut-off is given here.

Columns and labels:
[1] = target: D(2) dopamine receptor (Bos taurus) (UniProt P20288); test: Inhibitory activity against dopamine receptor D2 in calf corpus striatum using [3H]-Spiperone as radioligand; format: tissue-based
Procedure, shortened: (§1)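 Displacement of [3H]spiperone binding in calf corpus striatum membranes; some values given as percent displacement at 1000 nM.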

[2] = target: D(2) dopamine receptor (Rattus norvegicus) (UniProt P61169); test: (§2) Inhibitory activity against dopamine receptor D2 in rat corpus striatum using [3H]apomorphine as radioligand; format: tissue-based
Procedure, shortened: (§3)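 Displacement of [3H]apomorphine binding in rat corpus striatum membranes; some values given as percent displacement at 1000 nM.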

Rattus norvegicus [3] = test: Inhibition of serum prolactin concentration in rats when 5 mg/Kg was administered intraperitoneally; format: functional
Procedure, shortened: (§4)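 Prolactin in serum of nonreserpinized male rats (Clemens method) after 5 mg/kg ip. Values are mean ± SE for 6-10 rats; significance versus control at P<0.05.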

Rattus norvegicus [4] = test: Reduction of serum prolactin concentration in rats, 5 mg/Kg administered intraperitoneally; format: functional; procedure, shortened: as §4
D(2) dopamine receptor [5] = target: T1, D(2) dopamine receptor (Bos taurus, UniProt P20288); test: Inhibitory activity against dopamine receptor D2 in calf corpus striatum using [3H]spiperone as radioligand; format: tissue-based; procedure, shortened: as §1
D(2) dopamine receptor [6] = target: T2, D(2) dopamine receptor (Rattus norvegicus, UniProt P61169); test: as §2; format: tissue-based; procedure, shortened: as §3
Rattus norvegicus [7] = test: Dopa accumulation in GBL-treated rats after the administration at a dose of 0.3 mg/Kg; format: functional
Procedure, shortened: (§5)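 Male rats given compound ip; γ-butyrolactone 500 mg/kg ip 10 min later, then decarboxylase inhibitor NSD 1015 100 mg/kg ip 5 min after GBL and 40 min before sacrifice. Striatal dopa accumulation measured by LC with electrochemical detection; Roth autoreceptor paradigm. Values are mean ± SE, five rats per group; one control group received no GBL.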

Rattus norvegicus [8] = test: Dopa accumulation in GBL-treated rats after the administration at a dose of 1.0 mg/Kg; format: functional; procedure, shortened: as §5
Rattus norvegicus [9] = test: Dopa accumulation in GBL-treated rats after the administration at a dose of 10 mg/Kg; format: functional; procedure, shortened: as §5
Rattus norvegicus [10] = test: Dopa accumulation in GBL-treated rats after the administration at a dose of 3 mg/Kg; format: functional; procedure, shortened: as §5
Rattus norvegicus [11] = species on record: Rattus norvegicus; test: Dopa accumulation in GBL-treated rats in the absence of the compound; format: functional; procedure, shortened: as §5
Rattus norvegicus [12] = test: Effect on 3,4-Dihydroxyphenylacetic acid concentration in whole rat brain when 10 mg/Kg was administered intraperitoneally; format: functional
Procedure, shortened: (§6)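 Rats dosed 10 mg/kg ip. Whole-brain dopamine, DOPAC and HVA measured by liquid chromatography with electrochemical detection, expressed as nmol/g and as % change from a control group. Mean ± SE, five rats per group; significance at P<0.05.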

Rattus norvegicus [13] = test: Effect on serum corticosterone level […] when 10 mg/Kg was administered intraperitoneally; format: functional
Procedure, shortened: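 Rats dosed 10 mg/kg ip. Serum corticosterone determined spectrofluorometrically (Solem and Brinck-Johnsen method), reported as µg/100 mL versus a vehicle group and as % change from control. Mean ± SE, five rats per group; significance P<0.05.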

Rattus norvegicus [14] = test: Effect on dopamine concentration in whole rat brain when 10 mg/Kg 10 mg/kg was administered intraperitoneally; format: functional; settings: route intraperitoneal; procedure, shortened: as §6
Rattus norvegicus [15] = test: (§7) Effect on homovanillic acid concentration in whole rat brain when 10 mg/Kg was administered intraperitoneally; format: functional; procedure, shortened: as §6
Rattus norvegicus [16] = test: Inhibition of serum prolactin concentration in rats when 5 mg/Kg was administered intraperitoneally; NS means not significant; format: functional, organism-based; procedure, shortened: as §4
Rattus norvegicus [17] = test: Effect on dopamine concentration in whole rat brain when 10 mg/Kg was administered intraperitoneally; format: functional; procedure, shortened: as §6
D(2) dopamine receptor [18] = target: T1, D(2) dopamine receptor; test: (§8) Inhibitory activity against Dopamine receptor D2 in calf corpus striatum using [3H]spiperone as radioligand; format: tissue-based; procedure, shortened: as §1
D(2) dopamine receptor [19] = target: T2, D(2) dopamine receptor; test: Inhibitory activity against Dopamine receptor D2 in rat corpus striatum using [3H]Apomorphine as radioligand; format: tissue-based; procedure, shortened: as §3
Rattus norvegicus [20] = test: Inhibition of serum prolactin concentration in rats when 5 mg/kg was administered intraperitoneally; format: functional; settings: ip, route intraperitoneal; procedure, shortened: as §4
Rattus norvegicus [21] = test: Effect on homovanillic acid concentration in whole rat brain when 10 mg/kg was administered intraperitoneally; format: functional; settings: route intraperitoneal
Procedure, shortened: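 Rats dosed ip at 10 mg/kg. Whole brain was assayed for HVA, with dopamine and DOPAC measured alongside, by liquid chromatography with electrochemical detection. Levels are in nmol/g and expressed as % change from control. Values are mean ± standard error for five rats per group. Significance versus control was taken at P<0.05.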

Rattus norvegicus [22] = test: Effect on serum corticosterone level in whole rat brain when 10 mg/kg was administered intraperitoneally; format: functional; settings: route intraperitoneal
Procedure, shortened: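 Rats dosed ip at 10 mg/kg. Serum corticosterone was determined spectrofluorometrically and reported in µg/100 mL, as % change from vehicle. Values are mean ± standard error for five rats per group. Significance versus control was taken at P<0.05.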

Rattus norvegicus [23] = test: as §7
[24] = target: D(2) dopamine receptor (Bos taurus) (UniProt P20288); test: as §8; format: tissue-based; procedure, shortened: as §1
[25] = target: D(2) dopamine receptor (Rattus norvegicus) (UniProt P61169); test: Inhibitory activity against Dopamine receptor D2 in rat corpus striatum using [3H]apomorphine as radioligand; format: tissue-based; procedure, shortened: as §3

T2 sequence (P61169 whole entry): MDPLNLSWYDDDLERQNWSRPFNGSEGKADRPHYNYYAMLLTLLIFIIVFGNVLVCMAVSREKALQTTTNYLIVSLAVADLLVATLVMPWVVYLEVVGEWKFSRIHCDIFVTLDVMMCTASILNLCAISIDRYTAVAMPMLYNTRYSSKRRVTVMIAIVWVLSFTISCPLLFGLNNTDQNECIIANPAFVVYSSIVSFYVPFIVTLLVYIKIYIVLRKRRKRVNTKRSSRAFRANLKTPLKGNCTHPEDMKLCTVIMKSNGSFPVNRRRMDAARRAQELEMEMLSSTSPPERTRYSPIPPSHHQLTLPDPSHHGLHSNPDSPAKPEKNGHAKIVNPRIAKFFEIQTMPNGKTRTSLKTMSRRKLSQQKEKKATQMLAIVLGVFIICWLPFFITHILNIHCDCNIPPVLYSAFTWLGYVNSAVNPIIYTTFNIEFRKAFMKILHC
D(2) dopamine receptor (Rattus norvegicus), sequence (P61169 whole entry): as above
T1 sequence (P20288 whole entry): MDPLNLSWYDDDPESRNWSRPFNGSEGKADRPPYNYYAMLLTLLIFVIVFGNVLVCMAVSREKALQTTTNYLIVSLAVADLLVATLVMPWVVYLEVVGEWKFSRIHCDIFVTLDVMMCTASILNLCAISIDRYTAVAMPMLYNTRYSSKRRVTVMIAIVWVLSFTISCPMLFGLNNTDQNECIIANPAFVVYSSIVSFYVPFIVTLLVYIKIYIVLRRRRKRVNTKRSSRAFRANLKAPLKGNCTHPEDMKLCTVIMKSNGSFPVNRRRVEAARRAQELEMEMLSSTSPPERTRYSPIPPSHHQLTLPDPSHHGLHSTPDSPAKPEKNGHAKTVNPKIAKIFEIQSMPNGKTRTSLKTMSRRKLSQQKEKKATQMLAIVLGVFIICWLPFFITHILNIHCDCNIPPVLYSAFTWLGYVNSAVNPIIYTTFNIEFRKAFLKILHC
D(2) dopamine receptor (Bos taurus), sequence (P20288 whole entry): as above

CCCN[C@@H]1Cc2c[nH]nc2C[C@H]1CCCO
Displacement [1]: 10% | Displacement [2]: 45% | Inhibition (Rattus norvegicus [3]): 46% | Turnover (Rattus norvegicus [4]): 4.4 ng/mL

CCCNC1CCc2n[nH]cc2C1 (centres undefined)
IC50 (D(2) dopamine receptor [5]): 15200 nM | IC50 (D(2) dopamine receptor [6]): 65 nM | Accumulation (Rattus norvegicus [7]): 25.2 nM/g | Accumulation (Rattus norvegicus [8]): 23.1 nM/g | Accumulation (Rattus norvegicus [9]): 12.1 nM/g | Accumulation (Rattus norvegicus [10]): 16.9 nM/g | Accumulation (Rattus norvegicus [11]): 24.8 nM/g | Inhibition (Rattus norvegicus [3]): 78% | Turnover (Rattus norvegicus [12]): 0.51 nmol/g | Turnover (Rattus norvegicus [13]): 31.7 µg/100 mL | Turnover (Rattus norvegicus [4]): 2.4 ng/mL | Turnover (Rattus norvegicus [14]): 4.86 nmol/g | Turnover (Rattus norvegicus [15]): 0.51 nmol/g

CSCCCNC1CCc2n[nH]cc2C1 (centres undefined)
IC50 (D(2) dopamine receptor [5]): > 10000 nM | IC50 (D(2) dopamine receptor [6]): 2030 nM | inhibition (Rattus norvegicus [16]): inactive | Turnover (Rattus norvegicus [12]): 0.49 nmol/g | Turnover (Rattus norvegicus [13]): 3.8 µg/100 mL | Turnover (Rattus norvegicus [4]): 9.9 ng/mL | Turnover (Rattus norvegicus [17]): 3.91 nmol/g | Turnover (Rattus norvegicus [15]): 0.27 nmol/g

CCCN[C@@H]1Cc2c[nH]nc2C[C@H]1CCCOC
Displacement [1]: 12% | Displacement [2]: 50% | Inhibition (Rattus norvegicus [3]): 44% | Turnover (Rattus norvegicus [4]): 4.6 ng/mL

CCNC1CCc2n[nH]cc2C1 (centres undefined)
IC50 (D(2) dopamine receptor [5]): 11600 nM | IC50 (D(2) dopamine receptor [6]): 610 nM | Inhibition (Rattus norvegicus [3]): 91% | Turnover (Rattus norvegicus [12]): 0.55 nmol/g | Turnover (Rattus norvegicus [13]): 16.6 µg/100 mL | Turnover (Rattus norvegicus [4]): 1.6 ng/mL | Turnover (Rattus norvegicus [17]): 6.39 nmol/g | Turnover (Rattus norvegicus [15]): 0.4 nmol/g

c1ccc(CCNC2CCc3n[nH]cc3C2)cc1 (centres undefined)
IC50 (D(2) dopamine receptor [5]): > 10000 nM | inhibition (Rattus norvegicus [16]): inactive | Turnover (Rattus norvegicus [12]): 0.51 nmol/g | Turnover (Rattus norvegicus [13]): 7.7 µg/100 mL | Turnover (Rattus norvegicus [4]): 6 ng/mL | Turnover (Rattus norvegicus [17]): 3.65 nmol/g | Turnover (Rattus norvegicus [15]): 0.34 nmol/g

CCCN(C)C1CCc2n[nH]cc2C1 (centres undefined)
IC50 (D(2) dopamine receptor [18]): 8330 nM | IC50 (D(2) dopamine receptor [19]): 1230 nM | inhibition in vivo at 5 mg/kg (Rattus norvegicus [20]): 82% | Turnover (Rattus norvegicus [12]): 0.43 nmol/g | Turnover (Rattus norvegicus [21]): 0.22 nmol/g | Turnover (Rattus norvegicus [13]): 41 µg/100 mL | Turnover (Rattus norvegicus [4]): 2 ng/mL | Turnover (Rattus norvegicus [17]): 5.16 nmol/g

CCCN[C@@H]1Cc2c[nH]nc2C[C@H]1CCCSC
Displacement [1]: 10% | Displacement [2]: 45% | inhibition (Rattus norvegicus [16]): inactive | Turnover (Rattus norvegicus [4]): 7.8 ng/mL

CCCN(CCc1cccs1)C1CCc2n[nH]cc2C1 (centres undefined)
IC50 (D(2) dopamine receptor [5]): 1410 nM | IC50 (D(2) dopamine receptor [6]): 160 nM | Inhibition (Rattus norvegicus [3]): 73% | Turnover (Rattus norvegicus [12]): 0.43 nmol/g | Turnover (Rattus norvegicus [13]): 17.3 µg/100 mL | Turnover (Rattus norvegicus [4]): 2.8 ng/mL | Turnover (Rattus norvegicus [17]): 4.78 nmol/g | Turnover (Rattus norvegicus [15]): 0.24 nmol/g

CCCN1C[C@H](CSC)C[C@@H]2c3cccc4[nH]cc(c34)C[C@H]21 [PERGOLIDE]
Inhibition (Rattus norvegicus [3]): 88% | Turnover (Rattus norvegicus [12]): 0.53 nmol/g | Turnover (Rattus norvegicus [21]): 0.32 nmol/g | Turnover (Rattus norvegicus [22]): 54 µg/100 mL | Turnover (Rattus norvegicus [4]): 2 ng/mL | Turnover (Rattus norvegicus [17]): 6.42 nmol/g

CCCNC1CCc2nc(N)sc2C1 (centres undefined)
IC50 (D(2) dopamine receptor [5]): > 1000 nM | Inhibition (Rattus norvegicus [3]): 78% | Turnover (Rattus norvegicus [12]): 0.35 nmol/g | Turnover (Rattus norvegicus [23]): 0.15 nmol/g | Turnover (Rattus norvegicus [13]): 54 µg/100 mL | Turnover (Rattus norvegicus [4]): 3.7 ng/mL | Turnover (Rattus norvegicus [17]): 5.08 nmol/g

CCCN(CCCSC)C1CCc2n[nH]cc2C1 (centres undefined)
IC50 (D(2) dopamine receptor [5]): 3990 nM | IC50 (D(2) dopamine receptor [6]): 310 nM | Inhibition (Rattus norvegicus [3]): 90% | Turnover (Rattus norvegicus [12]): 0.28 nmol/g | Turnover (Rattus norvegicus [13]): 48 µg/100 mL | Turnover (Rattus norvegicus [4]): 1.1 ng/mL | Turnover (Rattus norvegicus [17]): 4.92 nmol/g | Turnover (Rattus norvegicus [15]): 0.16 nmol/g

CCCCNC1CCc2n[nH]cc2C1 (centres undefined)
inhibition (Rattus norvegicus [16]): inactive | Turnover (Rattus norvegicus [12]): 0.53 nmol/g | Turnover (Rattus norvegicus [13]): 5.8 µg/100 mL | Turnover (Rattus norvegicus [4]): 13.4 ng/mL | Turnover (Rattus norvegicus [17]): 3.9 nmol/g | Turnover (Rattus norvegicus [15]): 0.36 nmol/g

CCCN(CCc1ccccc1)C1CCc2n[nH]cc2C1 (centres undefined)
IC50 (D(2) dopamine receptor [5]): 1060 nM | IC50 (D(2) dopamine receptor [6]): 140 nM | Inhibition (Rattus norvegicus [3]): 87% | Turnover (Rattus norvegicus [12]): 0.4 nmol/g | Turnover (Rattus norvegicus [13]): 17.5 µg/100 mL | Turnover (Rattus norvegicus [4]): 1.4 ng/mL | Turnover (Rattus norvegicus [17]): 4.41 nmol/g | Turnover (Rattus norvegicus [15]): 0.23 nmol/g

CCCN[C@@H]1Cc2c[nH]nc2C[C@H]1CCC
Displacement [24]: 9% | Displacement [25]: 41% | Turnover (Rattus norvegicus [4]): 5.1 ng/mL

CCCCN(CCC)C1CCc2n[nH]cc2C1 (centres undefined)
IC50 (D(2) dopamine receptor [18]): 10000 nM | IC50 (D(2) dopamine receptor [19]): 330 nM | inhibition in vivo at 5 mg/kg (Rattus norvegicus [20]): 83% | Turnover (Rattus norvegicus [12]): 0.39 nmol/g | Turnover (Rattus norvegicus [13]): 38.6 ng/mL | Turnover (Rattus norvegicus [4]): 1.9 ng/mL | Turnover (Rattus norvegicus [17]): 4.94 nmol/g

CCCCNC1CCc2[nH]ncc2C1 (centres undefined)
IC50 (D(2) dopamine receptor [5]): > 10000 nM | IC50 (D(2) dopamine receptor [6]): > 10000 nM

c1csc(CCNC2CCc3n[nH]cc3C2)c1 (centres undefined)
IC50 (D(2) dopamine receptor [5]): > 10000 nM | IC50 (D(2) dopamine receptor [6]): 9160 nM | inhibition (Rattus norvegicus [16]): inactive | Turnover (Rattus norvegicus [12]): 0.49 nmol/g | Turnover (Rattus norvegicus [13]): 5.5 µg/100 mL | Turnover (Rattus norvegicus [4]): 7.9 ng/mL | Turnover (Rattus norvegicus [17]): 3.47 nmol/g | Turnover (Rattus norvegicus [15]): 0.38 nmol/g
